Results on five molecules are retold here after ChEMBL document CHEMBL1135975, “Design, synthesis, and evaluation of new noncross-linking pyrrolobenzodiazepine dimers with efficient DNA binding ability and potent antitumor activity” (2002).

“And” between values parts separate entries of the source, which are not always exact repeats. Identical values can stand only once. Bounds are passed on as bounds.

For assay [1], the species on record is Bos taurus. The assay is described as follows: Thermal denaturation measured for calf thymus DNA after incubation at 37 degree at 0h. In outline:
(§1)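 Calf thymus DNA (100 µM in phosphate) with ligand at 20 µM final, a 1:5 ligand/DNA molar ratio, added from concentrated MeOH solution. Buffer was 10 mM sodium phosphate with 1 mM EDTA, pH 7.00. Samples were incubated at 37 °C for 0 or 18 h, then heated at 1 °C/min over 40-90 °C with A260 monitored. Tm was taken from the d(A260)/dT maxima, and ∆Tm given relative to DNA alone.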

Assay [2] is filed under the species Bos taurus. Description: Thermal denaturation measured for calf thymus DNA after incubation at 37 degree at 18 h. In outline:
as §1

The subject of the next assay is CNS carcinoma cell. The assay is described as follows: Drug concentration causing 50% lethality against human cancer line of CNS. In kind it is functional. In outline: (§2)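 Sixty-line human tumour panel screen: at least five concentrations at 10-fold dilutions, 48 h continuous exposure, growth read by sulforhodamine B protein stain. LC50 is the molar concentration giving 50% cell death (-50% growth) relative to control, as log LC50. Each cancer-type value is the average of 6-8 different cell lines.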

Assay [3] has as its system Panel leukemia (Carcinoma cell lines). The assay is described as follows: Drug concentration causing 50% lethality against human cancer line leukemia. In kind it is functional. The note with it: read-out: Log LC50 (the source's name) (converted). In outline:
as §2

The next assay has as its system Breast carcinoma cell. The assay is described as follows: Drug concentration causing 50% lethality against breast human cancer line. In kind it is functional. In outline:
as §2

Another assay deals with Melanoma cell. Description: Drug concentration causing 50% lethality against human cancer line melanoma. To be noted: read-out: Log LC50 (the source's name) (converted). In kind it is functional. In outline:
as §2

A further assay deals with Prostatic carcinoma cell. The assay is described as follows: Drug concentration causing 50% lethality against prostate human cancer line. In kind it is functional. To be noted: read-out: Log LC50 (the source's name) (converted). The gist of the method: as §2
The test system of the next assay is Ovarian carcinoma cell. Description: Drug concentration causing 50% lethality against ovarian human cancer line. In kind it is functional. To be noted: read-out: Log LC50 (the source's name) (converted). In outline:
as §2

Assay [4] concerns Tumor Cell line. Description: In vitro cytotoxicity of drug concentration causing 50% cell death. In kind it is functional, Homo sapiens. To be noted: read-out: Log LC50 (the source's name) (converted). In outline: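 Compound tested against sixty human tumour lines from nine cancer types, each line at at least five concentrations at 10-fold dilutions, 48 h continuous exposure, sulforhodamine B protein read-out. LC50 is the concentration causing 50% cell death (-50% growth) versus control. The value is the mean graph midpoint of log LC50 over all lines.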

Assay [5] relates to Tumor Cell line. Description: In vitro cytotoxicity of drug concentration causing total cell growth inhibition. In kind it is functional, Homo sapiens. The note with it: read-out: Log TGI (converted). In outline: (§3)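 Sixty human tumor cell lines covering nine cancer types. Continuous drug exposure for 48 h, with growth or viability read by sulforhodamine B protein assay. Dose-response curves were run at a minimum of five concentrations at 10-fold dilutions. GI50 (50% growth inhibition) and TGI (0% growth) were calculated relative to control and reported as log mean graph midpoints across all cell lines.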

The species entered for a further assay is Homo sapiens. The assay is described as follows: Drug concentration causing 50% lethality against human cancer line nonsmall-cell lung. In kind it is functional. The note with it: read-out: Log LC50 (the source's name) (converted). The gist of the method:
as §2

The test system of another assay is Renal cancer cell line. Description: Drug concentration causing 50% lethality against renal human cancer line. In kind it is functional. To be noted: read-out: Log LC50 (the source's name) (converted). In outline: as §2
Assay [6] relates to Tumor Cell line. The assay is described as follows: In-vitro cytotoxicity of Drug molar concentration causing 50% cell growth inhibition against Human tumor cell lines. In kind it is functional. The gist of the method: as §3
The next assay concerns Colon carcinoma cell. Description: Drug concentration causing 50% lethality against human cancer line of colon. In kind it is functional. The gist of the method: as §2
The mark [7] stands for this setting: Homo sapiens, Ovarian carcinoma cell.
Setting [8] is: Homo sapiens, Renal cancer cell line.

In general, ΔTm refers to the change in melting temperature against a reference sample. Turning to `COc1cc2c(cc1OCCCOc1cc3c(cc1OC)C(=O)N1CCC[C@H]1C=N3)N=C[C@@H]1CCCN1C2=O`, the ΔTm in the assay listed under Bos taurus [1] is 10.2 °C.

Usually LC50 stands for the concentration lethal to half of the exposed cells or organisms. High values mean a less lethal substance, low ones a more lethal substance. Broadly, the TGI is the concentration giving total growth inhibition. A word on the GI50: it is the concentration giving 50% growth inhibition. A higher GI50 goes with less potent growth inhibition. Consider `COc1cc2c(cc1OCCCCOc1cc3c(cc1OC)C(=O)N1CCC[C@H]1C(=O)N3)N=C[C@@H]1CCCN1C2=O`, for which the results for the shift in melting temperature (ΔTm) in the assay filed under Bos taurus [1] and in the assay filed under Bos taurus [2] were 5 °C and 8.5 °C, respectively. In addition, the median lethal concentration (LC50) in the assay with CNS carcinoma cell was 45.7 µM; in the assay with Breast carcinoma cell, 53.7 µM. Moreover, the CC50 was 24.4 µM in assay [3]; 41.7 µM in the assay on Melanoma cell (Homo sapiens, Melanoma cell); 67.6 µM in the assay with Prostatic carcinoma cell; 58.9 µM in the assay on Ovarian carcinoma cell (setting [7]); 50.1 µM in the assay with Tumor Cell line [4] (Homo sapiens, Tumor Cell line); 58.9 µM in the assay filed under Homo sapiens (Homo sapiens). Also, in the assay on Renal cancer cell line (setting [8]), the CC50 is 55 µM. Also, in the assay on Tumor Cell line [5] (Homo sapiens, Tumor Cell line), the total growth inhibition concentration (TGI) was 20.4 µM. This molecule also showed a GI50 with Tumor Cell line [6] (Homo sapiens, Tumor Cell line) of 7.24 µM. Besides, in the assay with Colon carcinoma cell, the LC50 (50% lethal concentration) is 57.5 µM.

Consider `COc1cc2c(cc1OCCCOc1cc3c(cc1OC)C(=O)N1CCC[C@H]1C(=O)N3)N=C[C@@H]1CCCN1C2=O`, for which the ΔTm in the assay filed under Bos taurus [1] came to 6.5 °C; in the assay filed under Bos taurus [2], 7 °C. Moreover, the CC50 is 33.1 µM in [3]; 83.2 µM with Melanoma cell (Homo sapiens, Melanoma cell); over 100 µM in the assay with Prostatic carcinoma cell; 95.5 µM in the assay with Ovarian carcinoma cell (setting [7]); 83.2 µM in the assay with Tumor Cell line [4] (Homo sapiens, Tumor Cell line); over 100 µM in the assay filed under Homo sapiens (Homo sapiens). For the same molecule, the CC50 in the assay on Renal cancer cell line (setting [8]) was 91.2 µM. For the same molecule, the total growth inhibition concentration (TGI) in the assay on Tumor Cell line [5] (Homo sapiens, Tumor Cell line) was 42.7 µM. Besides, growth in the assay on Tumor Cell line [6] (Homo sapiens, Tumor Cell line) was halved (GI50) at 13.2 µM.

For the molecule `COc1cc2c(cc1OCCCCCOc1cc3c(cc1OC)C(=O)N1CCC[C@H]1C(=O)N3)N=C[C@@H]1CCCN1C2=O`, the ΔTm was determined as 14 °C in the assay filed under Bos taurus [1] and 17 °C in the assay listed under Bos taurus [2]. In addition, the CC50 in the assay with Melanoma cell is 10 µM and 3.31 µM; with Prostatic carcinoma cell, over 100 µM; with Ovarian carcinoma cell (setting [7]), 87.1 µM; in the assay with Ovarian carcinoma cell, 60.3 µM; in the assay with Tumor Cell line [4] (Homo sapiens, Tumor Cell line), 44.7 µM; in the assay with Tumor Cell line [4] it was 27.5 µM. The CC50 in the assay filed under Homo sapiens (Homo sapiens) was 58.9 µM; in the assay listed under Homo sapiens, 79.4 µM; in the assay on Renal cancer cell line (setting [8]), 51.3 µM; in the assay with Renal cancer cell line it was 44.7 µM. The TGI in the assay with Tumor Cell line [5] (Homo sapiens, Tumor Cell line) was 2.24 µM; in the assay with Tumor Cell line [5] it was 1.12 µM. Besides, the 50% growth inhibitory concentration (GI50) with Tumor Cell line [6] was 0.12 µM; in the assay with Tumor Cell line [6] (Homo sapiens, Tumor Cell line), 0.115 µM.

As for `COc1cc2c(cc1O)N=C[C@@H]1CCCN1C2=O`, the values for the ΔTm in the assay filed under Bos taurus [1] and in the assay listed under Bos taurus [2] were 0.3 °C and 0.7 °C, respectively.
